The test system of assay [1] is 59-nt TAR RNA / TAR DNA hairpins. Nature of the assay: Gel-shift TAR RNA/DNA annealing assay. The class given is biochemical, HIV-1. The conditions noted are these: for kobs: average of three trials ± SD, SD; for Fold decrease of kobs relative to WT NC: normalized for protein concentration.
In assay [2] the test system is 5′-FAM-DNA20 (20-mer single-stranded DNA). Nature of the assay: Fluorescence anisotropy. Format: binding. The essentials:
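Binding was measured by fluorescence anisotropy. CCHC-containing constructs were reconstituted with 3 equiv zinc unless noted. Kd was fitted with a quadratic binding equation corrected for the bound/free intensity ratio.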
A general note: In fluorescence polarisation assays a small probe gives low polarisation when free and higher when bound to something large.

The subject of assay [3] is 59-nt TAR RNA and TAR DNA. Nature of the assay: Sedimentation assay of nucleic acid aggregation. Format: biochemical, HIV-1. The conditions noted are these: 0.2 mM MgCl2. The essentials:
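Refolded 32P-TAR RNA (15 nM) and TAR DNA (45 nM) were incubated with varying protein in 20 mM HEPES pH 7.5 and 20 mM NaCl (final MgCl2 0.2 mM) for 30 min at 37 °C. Fragments were run at 10–50 μM, with or without zinc. Samples were centrifuged at 10000 rpm for 10 min, and supernatant radioactivity was counted by scintillation.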

Setting [4] is: 0.88 μM peptide, 45 nM TAR DNA, 2 mM MgCl2.
Setting [5] is: 4 μM protein, 90 nM TAR DNA and 2 mM MgCl2.

For the substance “NC(1-14): HIV-1 NC fragment, residues 1-14, basic N-terminal domain”, the “Final % Annealing” value is given as 3% in assay [1] (20 μM peptide, 15 nM TAR RNA, 45 nM TAR DNA, 0.2 mM MgCl2, 37 °C, 30 min) and “did not change appreciably” in assay [1] (50 μM peptide, 15 nM TAR RNA, 45 nM TAR DNA, 0.2 mM MgCl2, 37 °C, 30 min). Besides, the “Binding to 5′-FAM-DNA20 (in words)” value in assay [2] (FA, no zinc acetate) is reported as “no binding could be detected”.
Turning to “NC(1-35): HIV-1 NC fragment, residues 1-35, purchased from Genscript”, the “RNA annealed at 30 sec” value in assay [1] (0.88 μM peptide, 45 nM TAR DNA, 0.2 mM MgCl2) was ~ 75%. Further, in assay [1] (setting [4]), the “Final % Annealing” value amounted to 54% and the kobs came to 0.17 ± 0.07 min⁻¹. Further, in assay [1] (0.88 μM peptide, 2 mM MgCl2), the “Fold decrease of kobs relative to WT NC” value is on record as 1.3 fold. Moreover, in assay [3], the “Nucleic acid aggregation (in words)” value is given as “essentially complete aggregation”. Besides, in assay [2] (5′-FAM-DNA20), the “Fold higher affinity of zinc-bound form relative to zinc-less variant” value is recorded as 2- to 3 fold. Further, in assay [2] (5′-FAM-DNA20, 50 mM NaCl), the “Fold lower ss DNA binding affinity than WT NC” value was no more than 2 fold. Further, the Kd in assay [2] (read-out: Apparent binding dissociation constant Kd to 5′-FAM-DNA20, FA, 20 nM DNA, 20 mM HEPES pH 7.5, 50 mM NaCl, 5 mM β-mercaptoethanol, 10 μM TCEP, 1 μM zinc acetate, 30 min, 25 °C, average of three trials ± SD, SD) stood at 0.086 ± 0.019 µM.
For “WT (zinc-less): full-length HIV-1 NC not reconstituted with zinc”, in assay [1] (setting [5]), the “Final % Annealing” value is given as 22%, the kobs amounted to 0.07 ± 0.02 min⁻¹ and the “Fold decrease of kobs relative to WT NC” value was found to be 2 fold.

These data come from publication PMC3875364 (Biochemistry, 2013).
